T cruzi inh = inhibitors of intracellular T. cruzi growth, primary screen, luminescence, NIH3T3 host cells; T. cruzi beta-gal in NIH3T3, 90 h; inhibition, % (test concentration not listed); 1.4% of 300,000 active;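 active means mean inhibition across valid replicates above about 55%, limit read from the data; inconclusive means mean below that limit but half or more replicates reach it; inactive means mean below it, under half of replicates reach it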;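 further: signal also drops with host cell toxicity which is not excluded here; 0% = plate median of DMSO wells and 100% = zero luminescence signal; higher percent means less beta-gal luminescence so fewer parasites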
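Assay system: NIH/3T3 fibroblasts plus reporter T. cruzi. Amount: NIH/3T3 cells, 5,000 per well. Buffer or medium: DMEM, 2% fetal bovine serum. Doses: compound pinned at 50 nL/well, DMSO. Schedule: ≥90 h infection period, 3 h prior cell attachment. Signal: luminescent β-galactosidase signal after 60 min lysis. Read-out: parasite load inhibition, %.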
CSC inhib = cancer stem cell viability inhibitors, primary screen, luminescence. cancer stem cell-like cells viability. inhibition, % at 7.5 µM. 1.1% of 300,000 active; in the data active means inhibition above about 75%; inconclusive means no clear call, values can overlap the other calls; tested in HMLE shEcad cells
Beta apoptosis = inhibitors of cytokine-induced beta cell apoptosis, primary screen, luminescence | INS-1E cytokine-induced death, ATP luminescence, 48 h; percent of positive-control rescue, neutral wells zero | protection from apoptosis, % (test concentration not listed) | 0.8% of 300,000 active;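 active means Every replicate reaches about 75%, or at least half do and their mean reaches it too, limit read from the data; inconclusive means At least half of replicates reach the limit but their mean does not; inactive means Under half of replicates reach the limit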;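 further: 0% = cytokine-treated negative control wells and 100% = positive control rescue; higher means more ATP so stronger rescue from cytokine killing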
NLRP3 yeast inh = NALP3 inflammasome inhibitors in reconstituted yeast, primary screen, luminescence, uHTS; Yeast reconstituted NLRP3/ASC/caspase-1, beta-gal luminescence, 24 h; inhibition, % at 10 µM; 0.39% of 330,000 active;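 active means inhibition of 50% or more; inactive means inhibition below 50%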;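 further: plate controls were induced DMSO wells for no effect and uninduced yeast grown without galactose for full effect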
Mdm2-MdmX inh = inhibitors of human Mdm2-MdmX association, primary screen, cell-based, luminescence, split luciferase, SaOS-2, uHTS. Protein Mdm4 (Homo sapiens) + E3 ubiquitin-protein ligase Mdm2 (Homo sapiens), …. SaOS-2 split-luciferase Mdm2/MdmX complementation. inhibition, % at 8 µM. 3% of 330,000 active;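 active means inhibition of at least 50% at 8 µM in the primary screen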
Target sequence (O15151 whole entry, looked up): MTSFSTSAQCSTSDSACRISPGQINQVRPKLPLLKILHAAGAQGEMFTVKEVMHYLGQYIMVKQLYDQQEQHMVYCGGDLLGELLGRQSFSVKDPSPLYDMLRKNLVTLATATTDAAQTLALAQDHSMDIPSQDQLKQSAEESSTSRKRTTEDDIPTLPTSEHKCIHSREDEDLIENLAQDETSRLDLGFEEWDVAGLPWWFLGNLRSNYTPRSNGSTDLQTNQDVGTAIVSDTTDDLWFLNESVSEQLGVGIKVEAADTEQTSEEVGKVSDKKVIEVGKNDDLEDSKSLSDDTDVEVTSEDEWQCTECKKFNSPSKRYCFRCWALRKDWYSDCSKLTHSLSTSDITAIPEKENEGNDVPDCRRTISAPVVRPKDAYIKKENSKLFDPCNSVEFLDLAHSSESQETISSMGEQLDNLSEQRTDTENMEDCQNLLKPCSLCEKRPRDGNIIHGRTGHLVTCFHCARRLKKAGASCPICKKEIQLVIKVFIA
Target sequence (Q00987 whole entry, looked up): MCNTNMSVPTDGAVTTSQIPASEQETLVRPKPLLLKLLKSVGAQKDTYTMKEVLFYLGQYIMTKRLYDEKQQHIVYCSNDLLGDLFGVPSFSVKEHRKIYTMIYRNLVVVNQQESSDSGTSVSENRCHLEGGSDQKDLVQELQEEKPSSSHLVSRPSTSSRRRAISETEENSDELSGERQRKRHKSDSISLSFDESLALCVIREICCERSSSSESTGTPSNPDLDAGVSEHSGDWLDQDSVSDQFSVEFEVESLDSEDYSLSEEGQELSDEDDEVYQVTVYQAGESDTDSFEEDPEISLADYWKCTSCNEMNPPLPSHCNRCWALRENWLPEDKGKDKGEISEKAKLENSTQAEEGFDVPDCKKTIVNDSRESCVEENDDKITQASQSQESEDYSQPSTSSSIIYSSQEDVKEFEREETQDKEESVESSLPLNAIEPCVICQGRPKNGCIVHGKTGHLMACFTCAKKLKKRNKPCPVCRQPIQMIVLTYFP
Calb FLC = C. albicans growth inhibition with fluconazole, primary screen, CaCi-2 strain, Alamar Blue fluorescence; 0.57% of 300,000 active; C. albicans CaCi-2 + fluconazole, 48 h; growth inhibition, % (no concentration beside the values);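 active means growth inhibition above about 58% in most replicates, limit read from the data, passing the limit was not always enough; inconclusive means exactly half the replicates above a set limit; inactive means most replicates below a set limit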;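 further: all wells also contain fluconazole at 8 µg/ml as a sub-toxic cotreatment; 0% = median of DMSO wells and 100% = median of geldanamycin control wells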
Mdm2 MdmX conf = Mdm2-MdmX complex disruptors, retested hits, confirmation, luminescence, single concentration; shares compounds with Mdm2-MdmX inh; inhibition, % at 8 µM; Mdm2-MdmX binding, luminescent assay; 55% of 10,000 active; in the data active means inhibition above about 40%
Full FLuc ctr = full-length luciferase signal inhibition, confirmation, counter-screen for Mdm2/MdmX interaction inhibitor project, cell-based, single concentration, SaOS-2 | SaOS-2 full-length luciferase counterscreen, luminescence | inhibition, % at 8 µM | 77% of 6,200 active | shares compounds with Mdm2-MdmX inh;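 active means mean inhibition at 8 µM reaching about 37%, which flags the compound as non-specific, limit read from the data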;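 further: p53-null SaOS-2 cells with luciferase driven by a doxycycline-inducible promoter; compound on cells about two nights before reading with doxycycline added after day one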
* marks the source's active call; other numbers are inactive results; ? = inconclusive; nt = no result given. This is a sample that favours compounds with a hit; in the whole collection about 5.3% have one here.

SMILES	T cruzi inh	CSC inhib	Beta apoptosis	NLRP3 yeast inh	Mdm2-MdmX inh	Calb FLC	Mdm2 MdmX conf	Full FLuc ctr
C#CCOCCOCCOCCNc1nc(N2CCN(C(=O)CCCCCCCCCCNC(=O)Cn3cc(C[C@@H](C)O)nn3)CC2)nc(N2CCN(C(=O)CCCCCCCCCCNC(=O)[C@H](CCCCN)n3cc(C[C@@H](C)CC)nn3)CC2)n1	nt	89*	63	30	93*	nt	55*	55*
O=C(NCc1nnc(SCC(=O)N2CCCCC2)o1)c1ccc(F)cc1	-6	9	-8	20	-3	nt	nt	nt
COc1cc(OC)c2c(-c3ccccc3)cc(=O)oc2c1C(CCN1CCCCC1)c1ccc2c(c1)OCO2 (stereo not given)	52	-2	17	19	99*	-17	30	nt
O=C(NC1CCCCC1)C(c1ccc(F)cc1)N(Cc1ccccc1)C(=O)CN1C(=O)c2ccccc2S1(=O)=O (stereo not given)	-2	-4	3	-12	61*	-1	66*	94*
c1ccc(CN2CCN(c3ncccn3)CC2)cc1	-23	-9	2	11	-17	12	nt	nt
CCCCN(C(=O)CSc1nnc(-c2ccccc2)n1C)c1c(N)n(Cc2ccccc2)c(=O)[nH]c1=O	?	1	-6	4	10	1	nt	nt
O=C(CN1C(=O)S/C(=C\C=C\c2ccccc2)C1=O)Nc1ccc(O)cc1	-15	79*	16	12	78*	-1	42*	81*
Cn1c(O)c(C2=c3ccccc3=NC2=O)[nH]c1=S	-18	-11	5	10	0	7	nt	nt
COC(=O)c1cc2sccc2n1Cc1nc(-c2ccc(OC)cc2)oc1C	30	-2	0	-4	68*	-11	28	nt
C#CC(=O)N(c1ccc(OC)cc1OC)C(C(=O)NC1CCCC1)c1cccs1 (stereo not given)	16	-2	64	6	89*	-20	100*	51*
Clc1ccc(-c2ccc(/C=N/Nc3nncc(-c4ccccc4)n3)o2)cc1	-22	-7	-1	9	50*	4	27	nt
CC(=N)C1=C(O)CC(c2ccccc2)CC1=O (stereo not given)	-5	-2	-4	20	18	-1	nt	nt
C/C(=N\NC(=O)Cc1ccccc1)c1ccc(Br)s1	-14	-8	-8	21	15	5	nt	nt
Cc1c(C(=O)NCCCn2ccnc2)oc2ccccc12	-2	11	1	12	-1	-7	nt	nt
CC(NC(=O)Nc1nnc(C(F)(F)F)s1)(C(F)(F)F)C(F)(F)F	45	2	120*	7	95*	71	59*	33
CC1CC(C)CN(C(=O)COC(=O)c2nccnc2N)C1 (stereo not given)	nt	nt	-2	23	-17	nt	nt	nt
Cc1cc(C2=NNC(=NC3CC3)SC2)c(C)n1-c1ccccc1F	32	10	37	9	99*	-24	99*	12
CCc1c(C)sc(NC(=O)C2CC2c2ccccc2)c1C(N)=O (stereo not given)	6	27	1	2	57*	-3	73*	55*
CCOC(=O)c1c(C)[nH]c(C)c1S(=O)(=O)N1CCN(c2ccc(F)cc2)CC1	6	16	-8	22	8	6	nt	nt
Cc1ccc(N=c2c([N+](=O)[O-])nn(-c3ccc4c(c3)OCCO4)n2O)cc1F	?	18	-3	7	80*	-1	95*	24
CC(=O)N/C(=N\c1nc(C)cc(C)n1)Nc1ccc2ccccc2c1	20	8	33	26	74*	-15	72*	62*
O=C1CSC(=S)N1c1cccc(F)c1	-9	-6	-9	21	6	2	nt	nt
CCN(C(=O)c1cc2c(=O)[nH]c3ccc(C)cc3c2s1)c1ccccc1C	56*	18	11	-10	57*	5	-9	nt
Nc1[nH]nc2nc(NCc3ccccc3)c3c(c12)CCN(Cc1ccccc1)C3	17	20	-18	17	53*	-5	20	nt
COc1ccc(Cl)cc1NC(=O)COC(=O)c1ccc(C)o1	nt	-2	-15	33	16	nt	nt	nt
SMILES	T cruzi inh	CSC inhib	Beta apoptosis	NLRP3 yeast inh	Mdm2-MdmX inh	Calb FLC	Mdm2 MdmX conf	Full FLuc ctr
COc1ccc(Cl)cc1NC(=O)C1CCCO1 (stereo not given)	-4	-1	2	-8	9	-3	nt	nt
COc1ccc(-c2cc(C)no2)cc1S(=O)(=O)N(C)c1ccc(C)c(C)c1	6	23	1	17	15	52	nt	nt
O=C(Nc1nc(-c2ccccc2)cs1)c1ccccc1NS(=O)(=O)c1ccc(F)cc1	-8	121*	90*	-6	90*	49	89*	26
O=C(c1ccc(Br)o1)N1CCN=C1SCc1cccc(F)c1	21	-2	nt	17	-3	0	nt	nt
CC(C)(C)OC(=O)NCCc1nnc(S(=O)(=O)Cc2ccc(Cl)cc2Cl)o1	-13	?	-88	3	77*	-13	59*	5
C=CCc1cccc(/C=N/NC(=O)C(C)Nc2cccc(C)c2)c1O (stereo not given)	81*	52	22	14	71*	8	56*	35
O=C(c1ccc(C(F)(F)F)cc1)c1c[nH]c(C(=O)NCCCn2ccnc2)c1	-4	42	1	9	-1	6	nt	nt
O=C(Nc1ccc(Cl)c(Cl)c1)Nc1nnc(CSc2ccccc2)s1	3	44	100*	-2	95*	4	77*	50*
O=C(Nc1cc(S(=O)(=O)N2CCOCC2)ccc1O)c1ccc(NS(=O)(=O)c2ccc(Cl)s2)cc1	-3	-3	-7	-6	1	-7	nt	nt
CCCOc1ccc(/C=C/C(=O)N2CCN(c3ccccn3)CC2)cc1	-1	2	0	17	-13	3	nt	nt
Cc1ccc2cc(C#N)c(NCCNC(=S)NCCCN(C)C)nc2c1C	26	13	3	17	18	34	nt	nt
